AF4-AF9 inh = blocks AF4 peptide binding to human AF9; P42568; AlphaScreen, biotin-AF4 peptide binding to FLAG-AF9; inhibition, % at 10 µM; actives 0.47% (n = 350,000);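 active = every replicate reaching a set inhibition limit, whatever the replicate mean, cut at about 25% in these data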;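 also: 0% = plate neutral control median and 100% = total signal loss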
ERAP1 HTS inh = inhibitors of human ERAP1 aminopeptidase; recombinant ERAP1, Leu-AMC fluorescence, 60 min; Q9NZ08; inhibition, % at 10.7 µM; actives 0.15% (n = 340,000);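 active = mean replicate inhibition of at least 30%, or all replicates individually reaching that 30% level; inactive = mean below 30% and not every replicate reaching it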;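 also: 0% = neutral control wells and 100% = L-leucinethiol positive control wells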
INS-1E GSIS act = primary screen for activators of insulin secretion dependent on glucose, INS-1E cells, GLuc reporter luminescence | AID 743287 | activation, % at 16.6 µM | actives 0.61% (n = 370,000) | INS-1E GLuc reporter insulin secretion, 2-3 h;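 active = lowest replicate activation of at least 40%, so every replicate reaches that level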;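 also: 0% = median of neutral control wells and 100% = median of IBMX positive control wells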
S100A4 MyoIIA = blocks human S100A4 binding to myosin IIA peptide; P26447; S100A4/TAMRA-MyoIIA peptide fluorescence polarization; actives 0.14% (n = 360,000); inhibition, % at 10.7 µM; AID 652163;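 active = mean inhibition of at least 70% across replicates, with every replicate also reaching that level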
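Test system: S100A4 monomer protein. Medium: HEPES buffer with Ca2+, pH 7.2. Reagent: fluorescent myosin IIA peptide, 5 nM. Compound dosing: single-point compound testing. Timing: 5 min between mix addition and reading. Benchmarks: DMSO neutral and TFP positive wells.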
RAD52 inh = RAD52 (human) annealing inhibition. actives 0.46% (n = 360,000). P43351. inhibition, % at 18.7 µM. recombinant RAD52 DNA annealing, FRET fluorescence;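 active = every replicate showing at least 50% inhibition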
Target sequence (P43351 whole entry, looked up): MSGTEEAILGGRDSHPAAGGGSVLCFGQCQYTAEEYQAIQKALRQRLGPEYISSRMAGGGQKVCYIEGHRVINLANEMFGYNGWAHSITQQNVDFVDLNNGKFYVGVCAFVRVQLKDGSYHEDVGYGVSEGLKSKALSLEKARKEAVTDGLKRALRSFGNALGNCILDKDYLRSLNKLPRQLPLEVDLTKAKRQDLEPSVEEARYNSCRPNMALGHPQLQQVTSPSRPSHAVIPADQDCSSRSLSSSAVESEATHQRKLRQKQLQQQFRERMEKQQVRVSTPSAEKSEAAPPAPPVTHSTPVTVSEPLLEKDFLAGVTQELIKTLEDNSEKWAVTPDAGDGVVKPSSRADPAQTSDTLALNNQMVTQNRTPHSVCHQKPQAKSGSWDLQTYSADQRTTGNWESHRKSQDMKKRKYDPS
Numbers without * were called inactive; i = inactive; · = no result shown; ! = a repeat was not active. The list is not random: actives were taken first. Their share in the collection is about 1.5%.

SMILES	AF4-AF9 inh	ERAP1 HTS inh	INS-1E GSIS act	S100A4 MyoIIA	RAD52 inh
Cc1ccc(S(=O)(=O)N(CC(=O)Nc2ccc(F)cc2)C(=O)N2CCN(C)CC2)cc1	-3.1	1.0	14.3	9.5	-5.4
COc1ccc(NC(=O)Nc2ccc3c(c2)C(=O)N([C@H](C)CO)C[C@@H](C)[C@H](CN(C)CC2CC2)OCCCC[C@@H](C)O3)cc1	27.7*	-0.5	-9.8	-1.2	38.3
CCOC(=O)c1nnn(CC(=O)NC(=O)Nc2ccccc2)c1C(=O)OCC	5.1	·	-14.8	-1.9	-9.8
CN1C2CCC1/C(=C/c1cccn1C)C(=O)/C2=C\c1cccn1C	43.0*	11.9	-6.4	-93.0	i
O=C(O)c1ccccc1NCCO	-2.8	-2.7	8.8	-2.8	-21.1
O=c1c2ccccc2sc2c(CO)ccc(NCCN3CCCCC3)c12	19.0	2.3	·	-6.2	35.3
CCCNC(=O)Cn1sc2nc(C)cc(C)c2c1=O	-10.7	21.7	94.2*	0.4	-35.2
COc1cc(OC)c2c3c(c(C4CCCCC4)nc2c1)CCC3	·	1.1	266.3*	60.4	-11.2
C[C@@H]1ON(C)[C@H]2C[C@H]3c4[nH]c5cccc(Br)c5c4CCN3C(=O)[C@@H]12	·	-0.5	125.4*	-12.2	-4.2
CN(C)CC(=O)N1[C@@H](CO)[C@H](c2ccccc2)C12CN(CC1CC1)C2	·	·	3.2	·	·
Cc1noc(C)c1S(=O)(=O)N(C)C[C@H]1Oc2ccc(NC(=O)Nc3ccc(C(F)(F)F)cc3)cc2C(=O)N([C@H](C)CO)C[C@@H]1C	·	·	-8.1	·	·
Cc1nn2c(-c3ccncc3)ccnc2c1Cl	-3.3	-6.0	-8.1	13.8	-15.3
O=C(NCc1ccccn1)c1ccccc1OCc1ccc(Cl)cc1Cl	0.4	-3.0	49.0*	1.5	0.5
O=C(c1ccco1)N(Cc1ccccc1)Cc1ccccn1	0.2	-4.7	45.7	-0.6	-14.7
C[C@@H]1CN([C@H](C)CO)C(=O)c2cccc(NC(=O)c3ccncc3)c2O[C@@H]1CN(C)Cc1ccc(Oc2ccccc2)cc1	25.0*	-1.1	-21.1	-21.4	-1.3
CCC(=O)Nc1ccc2c(c1)OC[C@H](C)N(CC1CC1)C[C@H](C)[C@@H](OC)CN(C)C2=O	-2.0	0.8	6.6	-7.0	-4.5
Cc1ccccc1/C=C/c1cc[n+](C)cc1	1.7	31.1*	-1.6	-2.5	9.5
CN(c1cc2c(c3c1ccn3C)C1CCC2C1)C1CCCCC1 (stereo not given)	38.7*	6.5	-0.1	-4.3	9.2
Nc1nc(N)c2cc(Sc3ccc4ccccc4c3)ccc2n1	-0.2	·	·	-2.7	-3.2
CCN(CC)CCNC(=O)c1ccc2c(c1NCCO)C(=O)c1ccccc1C2=O	16.4	1.4	-18.8	-24.1	87.1*
CCN(C(=O)COC(=O)c1cnc(C)cn1)C1CCS(=O)(=O)C1 (stereo not given)	1.0	69.0*	14.7	-3.2	-6.5
O=C(C[C@@H]1C[C@@H]2c3cc(NC(=O)CC4CC4)ccc3O[C@@H]2[C@H](CO)O1)NCCN1CCCCC1	-3.0	10.1	-12.9	7.0	6.3
Cc1ccccc1S(=O)(=O)N1[C@@H]2CNC[C@H]1C2c1ccc(-c2ccccc2)cc1 (stereo not given in full)	-5.7	-2.5	1.1	-2.8	54.9*!
N#C[C@H]1[C@@H](c2ccccc2-c2cccc(F)c2)[C@@H](CO)N1C(=O)C1CC1	-2.6	0.5	-14.0	-1.7	-25.2
Cc1ccc(S(=O)(=O)N(C)C[C@@H]2Oc3c(NC(=O)Nc4cccc5ccccc45)cccc3C(=O)N([C@@H](C)CO)C[C@H]2C)cc1	0.4	3.2	0.2	-3.9	8.6
Cc1ccc(Nc2ncnc3sccc23)c(C)c1	1.9	2.5	42.1*	-1.7	-12.1
COCC(=O)N(C)C[C@H]1Oc2cc(C#CCN(C)C)ccc2S(=O)(=O)N([C@@H](C)CO)C[C@H]1C	-4.0	-5.1	11.6	111.6*	5.1
CCCNC(=O)N1CC2(CN(Cc3ccccn3)C2)c2c(n(C)c3cc(OC)ccc23)[C@H]1CO	11.1	·	1.7	·	·
